MEKK2mut PB1 HTS: signal of MEK5 binding to mutant human MEKK2 PB1 domain; hit rate 0.35% among 290,000; bead flow cytometry, Alexa488-MEK5 binding to MEKK2 mutant; percent response, % at 10 µM; in the data active = percent response above about 24%, passing the limit was not always enough
MEKK2 WT-MEK5: raises or lowers MEK5 binding to wildtype human MEKK2 PB1 domain. Q9Y2U5. bead flow cytometry, Alexa488-MEK5 binding to MEKK2 WT; actives lie on both sides. binding response (% of control), % at 10 µM. hit rate 1.1% among 290,000; in the data active = binding response below about 67% or above about 130%
MEKK3 PB1 HTS: raises or lowers MEK5 binding to the human MEKK3 PB1 domain; bead-based flow cytometry, Alexa488-MEK5 binding to MEKK3; actives lie on both sides; 0 = blocked by unlabeled MEK5, 100 = vehicle; hit rate 1.4% among 290,000; binding response (% of control), % at 10 µM; Q99759;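 active = binding response more than 3 SD above or below the average of its plate-row segment, actives on both sides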;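 also: Alexa488 bead fluorescence after subtracting the streptavidin-only scavenger bead signal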
Target sequence (Q99759 whole entry, looked up, the tested form may be a part): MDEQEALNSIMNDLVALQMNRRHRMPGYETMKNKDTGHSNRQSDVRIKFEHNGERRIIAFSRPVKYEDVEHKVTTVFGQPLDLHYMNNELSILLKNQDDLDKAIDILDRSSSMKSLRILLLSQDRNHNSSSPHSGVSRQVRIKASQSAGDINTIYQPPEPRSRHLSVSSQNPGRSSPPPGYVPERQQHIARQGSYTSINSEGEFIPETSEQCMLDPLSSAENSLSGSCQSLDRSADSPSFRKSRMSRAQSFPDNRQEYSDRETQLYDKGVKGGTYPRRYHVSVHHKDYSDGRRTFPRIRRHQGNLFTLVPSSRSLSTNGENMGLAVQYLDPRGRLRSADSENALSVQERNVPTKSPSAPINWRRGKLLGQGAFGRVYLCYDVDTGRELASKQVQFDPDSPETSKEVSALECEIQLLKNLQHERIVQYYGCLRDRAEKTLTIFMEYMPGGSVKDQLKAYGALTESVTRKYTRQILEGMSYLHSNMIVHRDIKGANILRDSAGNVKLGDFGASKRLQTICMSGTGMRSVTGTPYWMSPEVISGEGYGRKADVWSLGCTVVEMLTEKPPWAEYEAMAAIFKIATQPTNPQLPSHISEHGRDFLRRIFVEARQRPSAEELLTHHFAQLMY
UCH37 DUB inh: human UCH37 deubiquitinating enzyme inhibition. purified proteasome/UCH37, Ub-AMC cleavage fluorescence. inhibition, % (test concentration not listed). hit rate 0.33% among 330,000. AID 588478;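 active = mean inhibition over replicate wells above about 20%, limit read from the data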
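assay system = human UCH37 enzyme supplied as purified proteasome complex | amount = proteasome at 0.15 nM in the dispensed enzyme solution | schedule = 30 min compound-proteasome preincubation then 25 min substrate reaction, room temperature | measured by = fluorescence, ex 355 nm, em 460 nm | benchmarks = no-proteasome wells (full inhibition) and compound-free wells (no inhibition)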
UBC13 inh: blocks human UBC13 polyubiquitin chain formation. inhibition, % at 20 µM. TR-FRET. hit rate 0.47% among 330,000. P61088; in the data active = inhibition above about 45%, passing the limit was not always enough
Apaf1 inhib: human Apaf-1 inhibition | O14727 | reconstituted apoptosome caspase-3 activity, DEVD-Rh110 fluorescence | inhibition, % at 20 µM | hit rate 0.71% among 330,000; active = inhibition of at least 40% at 20 µM
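System: Apoptosome proteins | Medium: Hepes pH 7.5 with detergent and BSA | Also added: Cytochrome c trigger plus (Z-DEVD)2-Rh110 caspase-3 substrate | Incubation: 30 min compound preincubation, 50 min activation, room temperature | Detection: Rhodamine 110 fluorescence at Ex 480/Em 540 nm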
MEKK2wt confirm: raises or lowers MEK5 binding to wildtype human MEKK2, retest | shares compounds with MEKK3 PB1 HTS | bead flow cytometry, Alexa488-MEK5 binding to MEKK2 WT; actives lie on both sides | binding response (% of control), % at 10 µM | hit rate 2.4% among 5,900 | AID 1892; in the data active = binding response below about 16% or above about 210%; inactive = in between
MEKK2mut-MEK5: signal of MEK5 binding to mutant human MEKK2, retest | shares compounds with MEKK3 PB1 HTS | bead flow cytometry, Alexa488-MEK5 binding to MEKK2 mutant | percent response, % at 10 µM | hit rate 2% among 5,900; in the data active = percent response mostly above about 71%, no sharp cut-off; inactive = mostly below about 38%;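 also: higher means compound restores mutant binding toward wildtype level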
MEKK3 confirm: MEKK3-MEK5 PB1 inhibition, single concentration confirmation. shares compounds with MEKK3 PB1 HTS. hit rate 1.8% among 5,900. binding response (% of control), % at 10 µM. bead flow cytometry, Alexa488-MEK5 binding to MEKK3; active compounds read low;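 active = binding response below 72% of control, or above a set upper limit, though filed actives all read lower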;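 also: lower values mean stronger disruption of MEK5 binding to MEKK3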
Numbers stand for hits; . = inactive; / = no result given; [ ] = another dose, or the depositor's remark. Most compounds without a hit are left out; they make up all but 3% or so of the library.

SMILES	MEKK2mut PB1 HTS	MEKK2 WT-MEK5	MEKK3 PB1 HTS	UCH37 DUB inh	UBC13 inh	Apaf1 inhib	MEKK2wt confirm	MEKK2mut-MEK5	MEKK3 confirm
O=C(CN1CCCCCC1)Nc1cc(C(F)(F)F)ccc1Cl	.	.	.	.	.	.	/	/	/
COc1ccc(C(CNC(=O)COc2ccc(F)cc2Cl)N2CCOCC2)cc1 (stereo not given)	/	/	/	.	.	.	/	/	/
c1ccc(N(c2ccccc2)c2nc(N3CCCC3)nc(-n3ccnc3)n2)cc1	/	/	/	.	.	.	/	/	/
Cc1ccc(N(CC(N)=O)C2SC(=O)N(C)C2=O)cc1 (stereo not given)	.	.	126.0	.	.	.	.	.	.
O=C(Nc1ccc(Cl)cc1)NC1CCCCC1	.	-1.0[inhibitor]	1.0[inhibitor]	.	.	.	.	.	.
CC(C)CNCC(=O)N1c2ccccc2Sc2ccccc21	.	1.0[inhibitor]	2.0[inhibitor]	.	.	.	.	.	.
COc1ccc(NC(NC(=O)c2cccnc2)C(Cl)(Cl)Cl)cc1 (stereo not given)	.	.	.	.	.	.	/	/	/
N/C(=N\N=C/c1ccc(F)cc1)N/N=C\c1ccc(F)cc1	31	159	.	/	.	.	.	.	.
Cc1nn(-c2ccccc2)c(C)c1C(=O)OC(C)C(=O)NC1CCCCC1 (stereo not given)	/	/	/	.	.	.	/	/	/
O=C(Nc1cccc(Cl)c1)c1cccc(Oc2ccc([N+](=O)[O-])cc2Cl)c1	.	17.0[inhibitor]	.	.	.	.	.	.	.
CC1(C)CC(=O)c2cnc(NCc3ccco3)nc2C1	.	.	.	.	.	.	/	/	/
O=C1NC(=O)C2(Br)Nc3ccc(Br)cc3C(=O)C2N1 (stereo not given)	/	/	/	.	/	/	/	/	/
O=C(NC1=NCCS1)c1cccc2ccccc12	.	.	.	.	.	.	/	/	/
CCS(=O)(=O)c1nc(S(=O)(=O)c2ccc(Cl)cc2)c(N2CCN(CCO)CC2)s1	.	.	.	.	.	.	/	/	/
CC(C)(C)C(=O)NC(=C(Cl)Cl)P(=O)(O)O	.	.	.	.	.	.	/	/	/
O=C(NC1CCCC1)c1ccccc1OCc1ccccc1	.	.	63[inhibitor]	.	.	.	.	.	.
COc1ccc(S(=O)(=O)N(c2onc(C)c2Cl)S(=O)(=O)c2ccc(OC)c(OC)c2)cc1OC	.	.	131	.	.	.	.	.	.
COc1cccc(Oc2ccc(C(F)(F)F)cc2NC(=O)c2cccc(F)c2)c1	.	.	.	.	.	.	/	/	/
COc1ccccc1-c1ccc(SCc2cccc(F)c2)nn1	.	.	.	/	.	.	/	/	/
C#CCOCCOCCOCCNc1nc(N2CCN(C(=O)CCCCCCCCCCNC(=O)[C@@H]([C@H](C)O)n3cc(C)nn3)CC2)nc(N2CCN(C(=O)CCCCCCCCCCNC(=O)[C@@H]([C@H](C)O)n3cc(C)nn3)CC2)n1	/	/	/	.	.	.	/	/	/
O=C(/C=N/O)NCc1ccncc1	.	.	123	/	.	.	.	.	.
CC(=O)CSc1nc2c(c(=O)[nH]c(=O)n2C)n1Cc1ccccc1Cl	.	.	.	/	.	.	/	/	/
CCS(=O)(=O)Nc1cccc(C2=NN(S(=O)(=O)c3ccccc3)C(c3cccs3)C2)c1 (stereo not given)	106	/	21[inhibitor]	.	.	.	.	.	.
COC(=O)c1ccc(CNS(=O)(=O)c2ccc3ccccc3c2)cc1	.	.	.	.	.	.	/	/	/
Cn1ncc(C(=O)Nc2ccc(Cl)cc2)c1C(F)(F)F	.	.	74[inhibitor]	.	.	.	.	.	.
SMILES	MEKK2mut PB1 HTS	MEKK2 WT-MEK5	MEKK3 PB1 HTS	UCH37 DUB inh	UBC13 inh	Apaf1 inhib	MEKK2wt confirm	MEKK2mut-MEK5	MEKK3 confirm
Cc1nc(N=C(N)N)nc2ccccc12	.	.	75[inhibitor]	.	.	.	.	.	.
O=C(COC(=O)c1ccccc1SCC(=O)NC1CCS(=O)(=O)C1)NC1CCS(=O)(=O)C1 (stereo not given)	.	1.0[inhibitor]	2.0[inhibitor]	.	.	.	.	.	.
CCCN(CC(=O)Nc1ccccc1C)C(=O)C1CC(=O)N(c2ccccc2OCC)C1 (stereo not given)	/	/	/	.	/	/	/	/	/
CC(C)CC(=O)/C(=C\c1ccc(Cl)cc1Cl)n1cncn1	.	.	.	.	/	/	/	/	/
Cc1ncc(CO)c2c1Oc1nc(-c3ccccc3)nc(SCC(=O)Nc3cccc(O)c3)c1C2	.	.	.	.	.	.	/	/	/
O=c1[nH]c(C(F)(F)F)nc2ccc3ccccc3c12	.	.	.	.	.	.	/	/	/
O=C(CN1CCCC1)Nc1ccc(Oc2ccc(NC(=O)CN3CCCC3)cc2)cc1	.	1.0[inhibitor]	1.0[inhibitor]	.	.	.	.	.	.
Cc1ccccc1NC(=O)COc1nsnc1N1CCOCC1	.	2.0[inhibitor]	2.0[inhibitor]	.	.	.	.	.	.
COc1ccc(/C=N/S(=O)(=O)CCc2ccccc2)c(OC)c1	.	.	69[inhibitor]	/	.	.	.	.	.
CCC(=O)O[C@@H]1CC(=O)O[C@H](C)CC=CC=C[C@@H](O)[C@H](C)C[C@H](CC=O)[C@H](O[C@H]2O[C@H](C)[C@@H](O[C@H]3C[C@@](C)(O)[C@@H](OC(=O)CC)[C@H](C)O3)[C@H](N(C)C)[C@H]2O)[C@H]1OC	.	.	.	/	/	/	/	/	/
CC(C)NS(=O)(=O)c1ccc(CCC(=O)Nc2ccc3c(c2)OCCO3)cc1	.	.	164	.	.	.	.	.	.
COc1cc2nc(/C=C/c3ccc(N(C)C)cc3)sc2cc1SC	.	33.0[inhibitor]	.	.	/	/	.	.	.
NC(=O)C1CCN(C(=O)C23CC4CC(CC(C4)C2)C3)CC1	.	.	.	.	.	.	/	/	/
OC(CNCCc1ccc(C(F)(F)F)cc1)COC(c1ccccc1)c1ccccc1 (stereo not given)	46.0	191.0	.	.	.	.	.	.	.
CC1(C)Cc2c(C#N)c(N)sc(=S)c2CS1	.	56[inhibitor]	.	.	.	.	.	.	.
COc1ccc(C(CC(=O)c2ccc(O)cc2)S(=O)(=O)c2ccc(C)cc2)cc1 (stereo not given)	.	37[inhibitor]	26[inhibitor]	.	.	.	.	.	.
CC(C)N(C)CCOC(=O)C1COc2ccccc2O1 (stereo not given)	.	.	131	.	.	.	.	.	.
c1ccc(-n2nnc3c(N4CCOCC4)ncnc32)cc1	.	.	74[inhibitor]	.	.	.	.	.	.
